Compound activity deposited in PubChem by several laboratories.
The list is not random: actives were taken first. Their share in the collection is about 1.5%.
Myeloid diff 2 – induction of myeloid progenitor differentiation, primary screen, cell-based, flow cytometry, MLPCN library; calls only at 10 µM; ER-HoxA9 myeloid progenitors, lysozyme-GFP differentiation; 1% of 360,000 active;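 active = normalized GFP-positive differentiation at or above the plate's own cutoff, the solvent-only control mean plus 3 SD; inconclusive = no clear call, values can overlap the other calls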;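 note: cells exposed to compound for four days before flow analysis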
VLA-4 inh – inhibition in human VLA-4 binding assay, primary screen, VLA-4 allosteric modulator project, MLPCN library, flow cytometry, VLA-4 expressing cells; ligand binding flow cytometry; 0.2% of 330,000 active; AID 2557, 2010; inhibition, % (about 7 µM as worked out from the volumes in the protocol); Integrin alpha-4 (Homo sapiens), P13612; in the data active = inhibition above about 50%
Platelet DG rel – inhibitors of platelet dense granule secretion, primary screen, cell-based, MLPCN, human platelets | human platelet-rich plasma, SFLLRN dense granule ATP release, luminescence | inhibition, %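 (compounds screened at 7.5 µM in platelet-rich plasma)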 | 0.22% of 300,000 active | AID 1663, 2009;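 active = mean replicate score, as percent of positive control, at or above 50; inconclusive = mean below 50 but at least one replicate at or above 50; inactive = mean and every replicate below 50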
SENP1 inh – human SENP1 catalytic domain inhibitors, primary screen, biochemical, FRET, uHTS; Sentrin-specific protease 1 (Homo sapiens), Q9P0U3; recombinant SENP1 catalytic domain, CyPet-SUMO1-YPet FRET cleavage; inhibition, % at 10 µM; 0.21% of 360,000 active; AID 624204, 2012;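 active = inhibition at least 30% at 10 µM, raw YFP signal under a set limit, fluorescence ratio 0.5 to 1.5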;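 note: 0% = enzyme with DMSO and 100% = no enzyme wells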
Target sequence (Q9P0U3 419-644 limits assumed): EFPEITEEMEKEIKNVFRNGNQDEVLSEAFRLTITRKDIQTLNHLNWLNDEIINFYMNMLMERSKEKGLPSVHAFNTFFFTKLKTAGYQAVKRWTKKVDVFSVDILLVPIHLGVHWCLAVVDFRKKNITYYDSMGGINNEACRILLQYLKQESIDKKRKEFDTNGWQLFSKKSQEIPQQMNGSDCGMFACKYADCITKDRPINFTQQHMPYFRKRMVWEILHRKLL
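Test system: human SENP1 catalytic domain; medium: Tris pH 8 buffer plus EDTA, NaCl, BME, BSA, NP40, catalase; incubation: 50 min reaction at room temperature; technique: FRET, CFP and YFP emission; controls: no-enzyme low control and enzyme-plus-DMSO high control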
Myeloid diff CP1 – inducers of myeloid progenitor differentiation, confirmation, cell-based, GFP/Mac1 flow cytometry, cherry pick 01. calls only. shares compounds with Myeloid diff 2. 2% of 2,300 active. ER-HoxA9 myeloid progenitors, GFP/Mac1 double-positive flow;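 active = share of green or green-and-red cells above 9 and 9% in run 1 or 4 and 3% in run 2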
GFP autofluor – counter-screen for myeloid differentiation promoters: compound fluorescence. shares compounds with Myeloid diff 2. ER-HoxA9 myeloid progenitors, no estrogen, GFP autofluorescence flow cytometry; vehicle wells 0%, positive control 100%. fluorescence response, % (concentration not given with the values). 7.4% of 2,300 active;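 active = over 5% cells positive for green fluorescent reporter, or over 2% positive for both it and APC stain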;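 note: range taken on the double positive population between DMSO and positive control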
* hit, by the source's call; i = inactive; ? = inconclusive; / = no result shown; + = active, no number.

SMILES	Myeloid diff 2	VLA-4 inh	Platelet DG rel	SENP1 inh	Myeloid diff CP1	GFP autofluor
CCN(CC)C(=O)c1cccc(NC(=O)C2CCN(C(=O)c3cccs3)CC2)c1	i	1	/	4	/	/
CC(=O)NC/C(C)=N\Nc1ccc([N+](=O)[O-])cc1	+	-83	-2	14	i	49*
COc1cc(CNc2ccc3[nH]c(=O)[nH]c3c2)ccc1OCc1ccccc1Cl	i	12	19	2	i	0
Oc1ccc(/C=N/NC(=S)Nc2cccnc2)cc1	i	7	10	-1	i	0
N#Cc1ccc(CSc2nnc(Cc3cccs3)n2Cc2ccco2)cc1	i	15	1	-15	/	/
Cc1ccc(S(=O)(=O)N2C[C@H]3C(=O)C[C@@H](c4cccc(Cl)c4)N(S(=O)(=O)c4ccc(C)cc4)[C@H]3C[C@H]2c2cccc(Cl)c2)cc1	i	/	/	0	/	/
Cc1cccc(NC(=S)NC(NC(=O)OCc2ccccc2)C(Cl)(Cl)Cl)c1 (stereo not given)	i	-8	5	2	i	0
CCN(CC)c1ccc(N=C2C(=O)Nc3ccccc32)cc1	i	-7	4	6	i	3.7*
CCCN1CCC(N2CCN(c3cccc(C(F)(F)F)c3)CC2)CC1	+	4	2	0	i	0
CCCCN(C(=O)CSc1nnnn1C)C1CCS(=O)(=O)C1 (stereo not given)	i	4	/	0	/	/
CCN(CC)C1Oc2cc3c(cc2C(c2cc(OC)c(OC)c(OC)c2)C1C)OCO3 (stereo not given)	/	/	/	4	/	/
COc1ccc(-n2c(O)c(C=Nc3ccccc3)c3ccccc3c2=O)cc1	/	7	2	-111	/	/
O=C(Nc1ccc(N2CCCCCC2)cc1)c1ccc[nH]1	i	9	/	-1	/	/
CCCCC(=O)NC(NC(=S)N1CCOCC1)C(Cl)(Cl)Cl (stereo not given)	i	17	0	3	/	/
COc1ccc(C(=O)Cn2cc[n+](C)c2)cc1	+	27	9	5	i	0
CCCC[C@H]1COCCS(=O)(=O)N1Cc1ccc(Br)cc1	i	5	0	0	/	/
OC(CNc1ccccc1)COc1ccc(OCC(O)CNc2ccccc2)cc1 (stereo not given)	+	-8	7	-1	i	1
Cc1ccc(C)c2sc(N3CCN(C(=O)c4ccc([N+](=O)[O-])o4)CC3)nc12	i	13	13	0	i	0
C=CCn1c(=O)c(C(=O)NC(C)c2ccccc2)c(O)c2ccccc21 (stereo not given)	i	11	2	-1	/	/
Cc1cc(OCC(=O)Nc2nccs2)c2c(C)cc(=O)oc2c1	i	12	2	2	/	/
COc1ccc(OC)c(-c2csc(NC(=O)Cc3cccs3)n2)c1	+	-3	0	-3	i	0
COc1cc(C(=O)COC(=O)c2cnc(C)cn2)ccc1OC(F)F	i	-3	-14	3	/	/
OCc1ccnc2oc3ccccc3c12	i	-2	-2	-1	/	/
O=C(Oc1ccnc2cc(Cl)ccc12)N1CCOCC1	i	-3	-4	3	i	0
C/C(=C/c1ccccc1)C(=O)N1CCC(C)CC1	i	-4	8	1	i	0
SMILES	Myeloid diff 2	VLA-4 inh	Platelet DG rel	SENP1 inh	Myeloid diff CP1	GFP autofluor
COc1ccc(Nc2nc(N)nc(CN3CCN(c4ccc(F)cc4)CC3)n2)cc1	i	1	-2	-1	i	0
Cc1ccc(S(=O)(=O)Nc2ccc(-c3nnc(SCC#N)n3C)cc2)cc1	+	-4	1	-1	i	0
COc1cccc(/C=N/NC(=O)c2ccc(N3CCCC3=O)cc2)c1	?	4	3	4	/	/
Cc1cccc(C)c1NC(=O)CN1C(=O)C2CC=CCC2C1=O (stereo not given)	i	43	/	1	/	/
COc1ccccc1OCC(=O)N(Cc1nnc(-c2ccccc2Cl)o1)C1CC1	i	31	-3	1	/	/
COc1ccc(Cn2c(=O)oc3ccc(C)cc32)cc1OC	+	-1	-3	-1	i	0
O=C(Cc1ccccn1)c1ccncc1	i	/	/	-2	/	/
O=C1CCc2cc(S(=O)(=O)Nc3ccc(F)cc3)ccc2N1	i	15	/	2	/	/
CCOC(=O)C1CCN(C(=O)c2ccc3c(c2)OCCO3)CC1	i	-6	/	1	/	/
COc1cc(/C=C2\SC(=O)N(CC(=O)Nc3ccccc3F)C2=O)cc(Cl)c1O	i	-5	-7	-25	i	0
Cc1occc1C(=O)NCCCCc1ccccc1	i	-30	-2	-3	/	/
COc1ccc(-c2nnc(NC(=O)c3ccc(S(=O)(=O)N4COCC4(C)C)cc3)o2)cc1	i	-2	-1	0	i	5.3*
CN1CCC(N(C)S(=O)(=O)c2ccc(NC(=O)COc3cccc(C(F)(F)F)c3)cc2)CC1	i	19	-6	-1	/	/
CCn1c(=O)c(C(=O)NCc2cccnc2)c(O)c2ccccc21	i	0	-1	-3	i	0
COc1ccc(CNC(=O)c2sc(=O)n(Cc3cc(C(C)=O)ccc3OC)c2C)cc1	i	/	/	5	/	/
Cc1ccc(S(=O)(=O)N(C)CC(=O)NNC(=O)CCC(=O)c2ccc(F)cc2)cc1	?	6	/	-1	/	/
CCOC(=O)C1CCN(c2ncnc3c2cnn3-c2ccc(OC)cc2)CC1	i	-1	/	4	/	/
CCOCCCNC(=O)Cc1c(C(=O)O)[nH]c2ccc(Cl)cc12	i	6	26	-1	i	0
COc1ccc(Cn2c(=O)oc3ccccc32)cc1OC	i	/	/	0	/	/
CCOC(=O)/C(=N\Nc1ccc(C(C)=O)cc1)c1csc(Nc2ccccc2)n1	+	-19	13	-21	i	1
COc1cccc(NS(=O)(=O)c2ccc3c(c2)CC(=O)N3)c1	i	25	/	-2	/	/
CCC(=O)Nc1cccc(NC(=O)c2ccccc2Cl)c1	i	6	15	2	i	0
CCCN1CCN(C(=O)c2oc3c(Cl)cccc3c2C)CC1	i	2	1	2	/	/
COc1ccc(C)cc1NC(=O)CNC(C)C(=O)Nc1ccc(C(C)=O)cc1 (stereo not given)	i	10	0	-2	/	/
CCCCCSc1nncc(=O)[nH]1	+	-1	1	2	i	1
CCc1cccc(CC)c1NC(=O)NC1CCCCC1	+	5	29	1	i	0
